# Assay results from different studies.
# Compare with care: the assays were run in different laboratories.
# Target: Ephrin type-B receptor 4 (EPHB4, Homo sapiens, UniProt P54760)
# Residues used in one study (P54760 16-987): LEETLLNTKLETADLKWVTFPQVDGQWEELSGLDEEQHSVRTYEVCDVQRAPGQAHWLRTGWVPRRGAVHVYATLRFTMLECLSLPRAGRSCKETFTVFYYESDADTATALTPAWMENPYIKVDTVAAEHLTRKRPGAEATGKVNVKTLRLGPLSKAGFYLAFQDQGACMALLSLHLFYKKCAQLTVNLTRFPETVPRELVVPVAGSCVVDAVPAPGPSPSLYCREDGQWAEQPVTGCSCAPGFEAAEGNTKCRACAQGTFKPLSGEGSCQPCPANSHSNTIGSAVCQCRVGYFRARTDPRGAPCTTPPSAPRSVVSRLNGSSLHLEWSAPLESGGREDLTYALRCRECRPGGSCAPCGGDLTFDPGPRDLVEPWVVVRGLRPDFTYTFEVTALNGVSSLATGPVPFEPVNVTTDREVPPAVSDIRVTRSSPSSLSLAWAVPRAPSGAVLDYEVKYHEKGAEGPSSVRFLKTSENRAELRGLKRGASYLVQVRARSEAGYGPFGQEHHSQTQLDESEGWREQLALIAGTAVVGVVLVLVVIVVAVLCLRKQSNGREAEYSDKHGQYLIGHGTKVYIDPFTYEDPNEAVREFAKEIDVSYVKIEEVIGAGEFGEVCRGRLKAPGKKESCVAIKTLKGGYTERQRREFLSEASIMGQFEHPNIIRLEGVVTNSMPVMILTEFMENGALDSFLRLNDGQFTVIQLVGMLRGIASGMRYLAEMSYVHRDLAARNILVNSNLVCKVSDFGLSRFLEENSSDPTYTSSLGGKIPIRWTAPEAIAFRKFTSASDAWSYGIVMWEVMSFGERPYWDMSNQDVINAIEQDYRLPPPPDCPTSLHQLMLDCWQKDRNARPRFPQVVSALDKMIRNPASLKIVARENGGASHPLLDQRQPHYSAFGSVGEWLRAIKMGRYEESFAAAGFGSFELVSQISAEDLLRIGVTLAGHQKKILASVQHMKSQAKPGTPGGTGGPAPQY
Compound,effect on,mode,method,tested at,quantity,result
Cn1cc(-c2cccc(N3CCc4c(sc5c4CC(C)(C)C5)C3=O)c2CO)cc(Nc2ccncn2)c1=O,enzyme activity,inhibitor,,1 µM,inhibition,0%
C#Cc1n[nH]c2c(-c3cn([C@@H](C)c4ccccn4)c(=O)[nH]c3=O)cc(F)cc12,enzyme activity,inhibitor,,0.1 µM,inhibition,5.5%
O=c1[nH]c2ccccc2n1C1CCN(Cc2ccc(-c3[nH]c4cc5ncnc5cc4nc3-c3ccccc3)cc2)CC1,cell-free assay,,,0.5 µM,remaining signal,96.4%
N#CC1(c2ccccn2)CCN(Cc2cc(C(=O)O)c(=O)n3ccccc23)CC1,cell-free assay,,competition with immobilised ligand,1 µM,remaining binding,83%
COc1ncccc1-c1cnn2ccc(N3CCN(C(=O)OC(C)C)CC3)nc12,binding,,competition with immobilised ligand,1 µM,remaining binding,100%
COc1cc(Nc2ncc(F)c(Nc3ccc4c(n3)NC(=O)C(C)(C)O4)n2)cc(OC)c1OC,binding,,competition with immobilised ligand,10 µM,inhibition,50%
Cc1nn(C)cc1-c1nc2c(N3CCN(Cc4ccc(Cl)cc4)CC3)c(Cl)cnc2[nH]1,binding,,competition with immobilised ligand,1 µM,remaining binding,100%
C#Cc1n[nH]c2c(-c3cn([C@@H](C)c4ccccc4)c(=O)[nH]c3=O)cc(F)cc12,enzyme activity,inhibitor,,0.1 µM,inhibition,1.4%
Cn1cncc1[C@](O)(COc1ccc(C#N)cc1-c1ccc(OC(F)(F)F)cc1)c1ccc(C#N)cc1,cell-free assay,,competition with immobilised ligand,1 µM,remaining binding,98%
Cn1cc(-c2cc(F)cc(N3CCn4c(cc5c4CCCC5)C3=O)c2CO)cc(Nc2ccc(N3CCN(C4COC4)CC3)cn2)c1=O,enzyme activity,inhibitor,,0.1 µM,inhibition,8%
